In PubChem BioAssay AID588842 (Broad Institute, 2011) one finds AC50 and activity change, negative = cytotoxicity data, which are given here for 22 compounds.

The structures appear in SMILES notation. Inconclusive results are not listed. Activity calls are given as the source filed them.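 Rule for the calls: active = cytotoxic compounds whose fitted half-effect concentration is at most twice the top tested dose in every test run; inconclusive = test runs disagree, or a flat moderate drop, or a poor fit; inactive = inactive in every run, including wrong-direction effects.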

The test system of the first assay is ldlA[mSR-BI] CHO cells viability, CellTiter-Glo ATP, 24 h. In words: ldlA[mSR-BI] cell viability loss – CellTiter-Glo ATP, 24 h, dry powder, set 4, cytotoxicity control for HDL uptake inhibitor project, dose response (AID 588842).
Conditions: not given
The gist of the method: (§1)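 Test system – ldlA[mSR-BI] cells · Amount – 4,000 cells/well · Medium – 10% FCS plus PSG in Ham's F12 · Times – 24 h compound treatment, 37 °C · Technique – luciferase luminescence reporting cellular ATP, CellTiter-Glo reagent · Read-out basis – IC50 from compound dose-response curves of cell viability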
On to `CCOc1ccccc1/C=C/c1onc(C)c1S(=O)(=O)N1CCC(C(=O)NC(C)(C)C)CC1`, for which the AC50 is 30.1 µM.
On the same count and under the same terms, the result for `C[C@@H]1CN([C@H](C)CO)C(=O)c2cc(NC(=O)Cc3cn(C)c4ccccc34)ccc2O[C@H]1CN(C)S(=O)(=O)c1ccc(F)cc1` reads 47.7 µM; that for `C[C@H]1CN([C@@H](C)CO)C(=O)c2cccc(NC(=O)Nc3ccccc3)c2O[C@@H]1CN(C)Cc1ccc(Cl)c(Cl)c1`, 29.8 µM.
On the same count and under the same terms, to `CC(C)NC(=O)Nc1cccc2c1O[C@H](CN(C)Cc1ccc(Cl)c(Cl)c1)[C@@H](C)CN([C@@H](C)CO)C2=O` belongs 58 µM; to `COc1c(NC(=O)C(=O)c2ccc(OCCN3CCOCC3)c3ccccc23)cc(C(C)(C)C)cc1NS(C)(=O)=O`, 15.5 µM.
Consider `CCC(=O)N1CCc2cc(-c3csc(NC(=O)c4ccc(F)cc4)n3)ccc21`, for which the AC50 was 48.2 µM.
For `CCC(=O)N1CCc2cc(-c3csc(NC(=O)c4ccccc4)n3)ccc21`, the AC50 is 67.8 µM.
On the same count and under the same terms, to `CCCCCCC1CCC/C1=N\NC(N)=S` (configuration not stated) belongs 3.86 µM.

System in a further assay: not listed separately
The assay is described as above. As to conditions: ldlA[mSR-BI] CHO cells viability, CellTiter-Glo ATP, 24 h; at 35 µM (top of the series). The essentials: as §1
As to `O=C(Nc1nc(-c2ccc3c(c2)CCN3S(=O)(=O)c2ccccc2)cs1)c1ccco1`, the activity change, negative = cytotoxicity is -30.8% (inactive).
Same read-out and setting: the result for `CCC(=O)N1CCc2cc(-c3csc(N)n3)ccc21` reads -18.4% (inactive); that for `C[C@@H]1CN([C@H](C)CO)C(=O)c2cc(NC(=O)Cc3cn(C)c4ccccc34)ccc2O[C@H]1CN(C)S(=O)(=O)c1ccc(Cl)cc1`, -19% (inactive).
Still for that read-out and setting: to `CCC(=O)N1CCc2cc(-c3csc(NC(=O)c4ccncc4)n3)ccc21` belongs -2.04% (inactive); to `CC(C(=O)NC1CCCC1)N(C(=O)Cn1nnc(-c2ccc3c(c2)OCO3)n1)C1CCCCC1` (configuration not stated), -16.1% (inactive); to `CCC(=O)N1CCc2cc(-c3csc(NC(=O)c4cnco4)n3)ccc21`, -1.99% (inactive).
Still for that read-out and setting: to `CCC(=O)N1CCc2cc(-c3csc(NC(=O)c4ccoc4)n3)ccc21` belongs -8.58% (inactive); to `CC(C(=O)NC1CCCC1)N(C(=O)Cc1ccccc1)C1CCCCC1` (configuration not stated), -1.74% (inactive).
In the case of `COc1ccc(-c2nnn(CC(=O)N(C3CCCCC3)C(C)C(=O)NC3CCCC3)n2)cc1OC` (configuration not stated), the activity change, negative = cytotoxicity was -11.1% (inactive).
Same read-out and setting: to `CCC(=O)N1CCc2cc(-c3csc(NC(=O)c4ccco4)n3)ccc21` belongs -17.6% (inactive); to `CCC(=O)N1CCc2cc(-c3csc(NC(=O)c4cccnc4)n3)ccc21`, -3.5% (inactive); to `CCC(=O)N1CCc2cc(-c3csc(NC(=O)c4ccc(Cl)cc4)n3)ccc21`, -5.95% (inactive).
`CCC(=O)N1CCc2cc(-c3csc(NC(=O)c4ccc(OC)cc4)n3)ccc21`: the activity change, negative = cytotoxicity is -11.6% (inactive).

The assay is the same for the next values; noted with them: ldlA[mSR-BI] CHO cells viability, CellTiter-Glo ATP, 24 h; at 68 µM (top of the series).
`CCOc1ccc(NC(=O)CN2CCN(CC(=O)Nc3cc(OC)cc(OC)c3)CC2)cc1`: the activity change, negative = cytotoxicity is -20% (inactive).
